Data on 27 compounds can be found in ChEMBL document CHEMBL3870349, “Novel 3-methylindoline inhibitors of EZH2: Design, synthesis and SAR” (Bioorg Med Chem Lett, 2017).

What is called IC50 is the concentration that gives 50% inhibition.

In brackets after ≈: the same amount, converted by molar mass. Where only a bound is given, the exact number is not on record here.

The target in series [1] is T1, Histone-lysine N-methyltransferase EZH1 (Homo sapiens, UniProt Q92800).
T1 sequence (Q92800 whole entry): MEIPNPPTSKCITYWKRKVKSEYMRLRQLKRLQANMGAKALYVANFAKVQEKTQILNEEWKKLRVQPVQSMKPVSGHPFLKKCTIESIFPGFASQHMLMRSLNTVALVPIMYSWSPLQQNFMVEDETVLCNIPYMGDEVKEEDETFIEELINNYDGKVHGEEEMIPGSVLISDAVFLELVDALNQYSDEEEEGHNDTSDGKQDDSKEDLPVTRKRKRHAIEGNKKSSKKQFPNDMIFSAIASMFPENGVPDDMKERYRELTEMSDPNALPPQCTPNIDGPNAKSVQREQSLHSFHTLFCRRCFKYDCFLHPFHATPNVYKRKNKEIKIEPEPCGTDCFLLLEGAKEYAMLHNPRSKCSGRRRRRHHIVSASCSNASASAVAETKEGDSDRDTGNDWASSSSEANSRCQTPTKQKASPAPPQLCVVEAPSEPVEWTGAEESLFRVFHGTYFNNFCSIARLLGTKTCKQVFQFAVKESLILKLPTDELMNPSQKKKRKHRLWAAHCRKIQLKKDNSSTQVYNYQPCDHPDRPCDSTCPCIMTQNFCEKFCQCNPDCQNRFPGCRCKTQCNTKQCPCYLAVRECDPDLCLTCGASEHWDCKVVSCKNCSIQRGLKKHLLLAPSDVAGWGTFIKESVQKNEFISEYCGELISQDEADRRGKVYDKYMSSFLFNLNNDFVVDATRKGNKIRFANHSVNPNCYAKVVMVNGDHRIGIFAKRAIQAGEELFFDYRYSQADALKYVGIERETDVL
The series is described as follows: Inhibition of human EZH1 complex using histone H3 as substrate after 1 hr in presence of 3H-SAM by filter paper detection analysis. In a few lines: (§1)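 Each HMT complex was incubated with 3H-SAM (tritiated S-adenosyl-L-methionine) and histone H3 as substrate. An IC50 curve was generated for each compound.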

The target of series [2] is Histone-lysine N-methyltransferase EZH2 (Homo sapiens, UniProt Q15910, Y641F). The series is described as follows: Inhibition of human EZH2 Y641F mutant using histone H3 as substrate after 1 hr in presence of 3H-SAM by filter paper detection analysis. In a few lines: as §1
Sequence of Histone-lysine N-methyltransferase EZH2 (Homo sapiens, UniProt Q15910, Y641F) (Q15910 whole entry Y641F): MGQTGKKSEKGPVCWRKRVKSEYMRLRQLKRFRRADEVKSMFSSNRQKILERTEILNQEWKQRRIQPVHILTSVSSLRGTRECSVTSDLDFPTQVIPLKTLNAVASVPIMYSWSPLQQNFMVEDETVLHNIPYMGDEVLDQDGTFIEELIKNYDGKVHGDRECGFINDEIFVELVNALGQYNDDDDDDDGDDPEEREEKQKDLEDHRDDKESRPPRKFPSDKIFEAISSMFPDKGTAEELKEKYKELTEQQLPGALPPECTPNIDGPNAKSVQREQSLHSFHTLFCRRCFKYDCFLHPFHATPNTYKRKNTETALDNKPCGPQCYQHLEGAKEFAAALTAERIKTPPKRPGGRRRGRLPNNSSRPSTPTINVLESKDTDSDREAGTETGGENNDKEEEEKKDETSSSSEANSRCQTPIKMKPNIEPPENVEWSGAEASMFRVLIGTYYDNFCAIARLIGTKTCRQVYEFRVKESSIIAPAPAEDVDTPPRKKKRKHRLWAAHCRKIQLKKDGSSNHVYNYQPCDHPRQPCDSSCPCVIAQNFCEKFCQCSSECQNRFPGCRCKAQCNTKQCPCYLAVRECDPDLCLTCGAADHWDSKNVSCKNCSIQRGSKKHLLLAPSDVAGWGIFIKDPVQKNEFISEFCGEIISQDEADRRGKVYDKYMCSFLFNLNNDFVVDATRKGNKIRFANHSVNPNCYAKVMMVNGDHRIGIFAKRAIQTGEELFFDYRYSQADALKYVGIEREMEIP
Series [3] addresses Histone-lysine N-methyltransferase EZH2 (Homo sapiens, UniProt Q15910). In words: Inhibition of human wild type EZH2 using histone H3 as substrate after 1 hr in presence of 3H-SAM by filter paper detection analysis. In a few lines: as §1
Series [4] in a line: Kinetic solubility of compound in PBS buffer at pH 7.4 after 1 hr by micro-plate nephelometric analysis. In kind it is physicochemical. The settings on record: read-out: Kinetic_solubility.
Series [5] can be described thus: Oxidative metabolic stability in human liver microsomes assessed as amount of parent compound remaining at 1 uM after 30 mins by LC-MS/MS. Conditions: read-out: Stability. The format is ADME.
A short description of series [6]: Oxidative metabolic stability in mouse liver microsomes assessed as amount of parent compound remaining at 1 uM after 30 mins by LC-MS/MS. In kind it is ADME. The settings on record: read-out: Stability. In general terms: Microsomes from liver hold many membrane-bound enzymes, among them those of drug oxidation.

Sequence of Histone-lysine N-methyltransferase EZH2 (Homo sapiens, UniProt Q15910) (Q15910 whole entry): as the sequence (Q15910 whole entry Y641F) above, with F641Y counted along it

As for `Cc1cc(C)c(CNC(=O)c2cc(-c3ccc(CN4CCOCC4)cc3)cc3c2C(C)CN3C(C)C)c(=O)[nH]1` (stereo in doubt; 30e1), the IC50 in series [1] amounted to 2710 nM; in series [2], 518 nM; in series [3], 47 nM.

For `Cc1cc(C)c(CNC(=O)c2cc(-c3ccc(CN4CCOCC4)cc3)cc3c2C(C)CN3C2CCOCC2)c(=O)[nH]1` (stereo in doubt; 34e1), in series [4], the solubility kinetic at 1 h was 75 µM (≈ 42.8 µg/mL). For the same compound, the IC50 in series [1] was 3340 nM; in series [2], 975 nM; in series [3], 29 nM. The remaining at 0.5 h, 1 µM in series [5] amounted to 62%; in series [6] it was 58%.

As for `Cc1cc(C)c(CNC(=O)c2cc(-c3cnc(N4CCNCC4)c4ccccc34)cc3c2C(C)CN3C2CCOCC2)c(=O)[nH]1` (stereo in doubt; 36e1), the values for the IC50 in series [1], in series [2] and in series [3] were 1560 nM, 304 nM and 17 nM, respectively.

As to `Cc1cc(C)c(CNC(=O)c2cc(C#N)cc3c2CCN3C(C)C)c(=O)[nH]1`, in series [3], the IC50 worked out at 26600 nM.

With `Cc1cc(C)c(CNC(=O)c2cc(-c3cnc(N4CCNCC4)nc3)cc3c2C(C)CN3C2CCOCC2)c(=O)[nH]1` (stereo in doubt; 45e1), the IC50 in series [3] was determined as 98 nM.

Regarding `Cc1cc(C)c(CNC(=O)c2cc(-c3ccc(CN4CCOCC4)cc3)cc3c2C(C)CN3C2CCOCC2)c(=O)[nH]1` (stereo in doubt; 34e2), the IC50 in series [3] amounted to 6980 nM.

Regarding `Cc1cc(C)c(CNC(=O)c2cc(C#N)cc3c2CCN3C2CCCC2)c(=O)[nH]1`, the IC50 in series [3] stood at 571 nM.

`Cc1cc(C)c(CNC(=O)c2cc(-c3ccc(CN4CCOCC4)cc3)cc3c2CCN3C2CCOCC2)c(=O)[nH]1`: the IC50 in series [3] was determined as 237 nM.

With `Cc1cc(C)c(CNC(=O)c2cc(-c3ccc(N4CCNCC4)nc3)cc3c2C(C)CN3C2CCCC2)c(=O)[nH]1` (stereo in doubt; 40e2), the IC50 in series [3] is 378 nM.

For the compound `Cc1cc(C)c(CNC(=O)c2cc(-c3ccc(N4CCNCC4)nc3)cc3c2C(C)CN3C(C)C)c(=O)[nH]1` (stereo in doubt; 39e1), the IC50 in series [1] was found to be 1870 nM; in series [2], 622 nM; in series [3] it was 17 nM.

With `Cc1cc(C)c(CNC(=O)c2cc(C#N)cc3c2CCN3C2CCOCC2)c(=O)[nH]1`, the IC50 in series [3] came out at 15700 nM.

As for `Cc1cc(C)c(CNC(=O)c2cc(C#N)cc3c2C(C)CN3C(C)C)c(=O)[nH]1` (stereo in doubt; 27e1), the IC50 in series [1] stood at 7750 nM; in series [2] it was 478 nM; in series [3], 88 nM.

Take `Cc1cc(C)c(CNC(=O)c2cc(-c3ccc(CN4CCOCC4)cc3)cc3c2C(C)CN3CC2CC2)c(=O)[nH]1` (stereo in doubt; 31e2): the IC50 in series [3] is 15200 nM.

For `Cc1cc(C)c(CNC(=O)c2cc(-c3ccc(N4CCNCC4)nc3)cc3c2C(C)CN3C2CCOCC2)c(=O)[nH]1` (stereo in doubt; 41e1), in series [4], the solubility kinetic at 1 h worked out at 75 µM (≈ 41.8 µg/mL). Also, the figures for the IC50 in series [1], in series [2] and in series [3] were 1980 nM, 578 nM and 11 nM, respectively. Also, the remaining at 0.5 h, 1 µM in series [5] was found to be 83%; in series [6] it was 95%.

On to `Cc1cc(C)c(CNC(=O)c2cc(-c3ccc(CN4CCOCC4)cc3)cc3c2C(C)CN3CC2CC2)c(=O)[nH]1` (stereo in doubt; 31e1), for which the IC50 in series [3] was determined as 375 nM.

In the case of `Cc1cc(C)c(CNC(=O)c2cc(-c3ccc(CN4CCOCC4)cc3)cc3c2C(C)CN3C(C)C)c(=O)[nH]1` (stereo in doubt; 30e2), the IC50 in series [3] is 4140 nM.

Consider `Cc1cc(C)c(CNC(=O)c2cc(-c3ccc(N4CCNCC4)nc3)cc3c2C(C)CN3C2CCCC2)c(=O)[nH]1` (stereo in doubt; 40e1), for which the IC50 amounted to 1350 nM in series [1], 505 nM in series [2] and 21 nM in series [3].

On to `Cc1cc(C)c(CNC(=O)c2cc(-c3ccc(CN4CCOCC4)cc3)cc3c2C(C)CN3C2CCCC2)c(=O)[nH]1` (stereo in doubt; 33e1), for which the IC50 in series [1] is 2650 nM; in series [2], 902 nM; in series [3] it was 24 nM.

As for `CCN(c1cc(-c2ccc(CN3CCOCC3)cc2)cc(C(=O)NCc2c(C)cc(C)[nH]c2=O)c1C)C1CCOCC1` [TAZEMETOSTAT], in series [4], the solubility kinetic at 1 h was 28 µM (≈ 16 µg/mL). Also, the remaining at 0.5 h, 1 µM worked out at 25% in series [5] and 39% in series [6].

`Cc1cc(C)c(CNC(=O)c2cc(-c3ccc(CN4CCOCC4)cc3)cc3c2C(C)CN3C2CCCC2)c(=O)[nH]1` (stereo in doubt; 33e2): the IC50 in series [3] worked out at 448 nM.

In the case of `Cc1cc(C)c(CNC(=O)c2cc(-c3cnc(N4CCNCC4)c4ccccc34)cc3c2C(C)CN3C2CCOCC2)c(=O)[nH]1` (stereo in doubt; 36e2), the IC50 in series [3] turned out to be 540 nM.

Consider `Cc1cc(C)c(CNC(=O)c2cc(C#N)cc3c2C(C)CN3C2CCCC2)c(=O)[nH]1` (stereo in doubt; 28e2), for which, in series [3], the IC50 was more than 100000 nM.

As to `Cc1cc(C)c(CNC(=O)c2cc(-c3cnc(N4CCNCC4)nc3)cc3c2C(C)CN3C2CCOCC2)c(=O)[nH]1` (stereo in doubt; 45e2), the IC50 in series [3] amounted to 2160 nM.

With `Cc1cc(C)c(CNC(=O)c2cc(-c3ccc(N4CCNCC4)nc3)cc3c2C(C)CN3C(C)C)c(=O)[nH]1` (stereo in doubt; 39e2), the IC50 in series [3] was determined as 1080 nM.

As to `Cc1cc(C)c(CNC(=O)c2cc(C#N)cc3c2C(C)CN3C(C)C)c(=O)[nH]1` (stereo in doubt; 27e2), the IC50 in series [3] was more than 100000 nM.

With `Cc1cc(C)c(CNC(=O)c2cc(-c3ccc(N4CCNCC4)nc3)cc3c2C(C)CN3C2CCOCC2)c(=O)[nH]1` (stereo in doubt; 41e2), the IC50 in series [3] was found to be 2150 nM.

Turning to `Cc1cc(C)c(CNC(=O)c2cc(C#N)cc3c2C(C)CN3C2CCCC2)c(=O)[nH]1` (stereo in doubt; 28e1), the IC50 in series [1] turned out to be 4440 nM; in series [2] it was 185 nM; in series [3], 27 nM.
